This note sets out measurements from ChEMBL document CHEMBL1135734, “Side-chain lactam-bridge conformational constraints differentiate the activities of salmon and human calcitonins and reveal a new design concept for potent calcitonin analogues” (J Med Chem, 2002).

The structures appear in SMILES notation. Positions of bridges follow the written chain, without caps; N, C: chain ends. Non-standard residues stand in square brackets, D forms with d. Residues, ends and D or L forms follow the SMILES beside them. Nle = CCCC[C@H](N)C(=O)O; Orn = NCCC[C@H](N)C(=O)O

Test [1] addresses T1, Calcitonin receptor (Homo sapiens, UniProt P30988).
T1 sequence (P30988 whole entry): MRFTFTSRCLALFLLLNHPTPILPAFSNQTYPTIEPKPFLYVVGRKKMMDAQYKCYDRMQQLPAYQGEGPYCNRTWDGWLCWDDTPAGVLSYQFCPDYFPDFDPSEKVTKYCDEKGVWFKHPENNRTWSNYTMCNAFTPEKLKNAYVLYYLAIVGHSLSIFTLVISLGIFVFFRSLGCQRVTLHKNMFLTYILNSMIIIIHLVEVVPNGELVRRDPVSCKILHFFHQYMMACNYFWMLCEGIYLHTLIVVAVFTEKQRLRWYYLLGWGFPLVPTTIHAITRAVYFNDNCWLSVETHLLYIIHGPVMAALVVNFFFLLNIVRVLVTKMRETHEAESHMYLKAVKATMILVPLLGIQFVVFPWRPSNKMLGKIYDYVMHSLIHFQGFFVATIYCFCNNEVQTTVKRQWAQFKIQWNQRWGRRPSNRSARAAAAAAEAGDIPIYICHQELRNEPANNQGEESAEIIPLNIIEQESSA
Put plainly: Inhibition of [125I]-salmon calcitonin (sCT) binding to human calcitonin receptor I1 expressed in HEK293 cells. Type of test: cell-based.

Test [2] deals with T2, Calcitonin receptor (Rattus norvegicus, UniProt P32214).
T2 sequence (P32214 whole entry): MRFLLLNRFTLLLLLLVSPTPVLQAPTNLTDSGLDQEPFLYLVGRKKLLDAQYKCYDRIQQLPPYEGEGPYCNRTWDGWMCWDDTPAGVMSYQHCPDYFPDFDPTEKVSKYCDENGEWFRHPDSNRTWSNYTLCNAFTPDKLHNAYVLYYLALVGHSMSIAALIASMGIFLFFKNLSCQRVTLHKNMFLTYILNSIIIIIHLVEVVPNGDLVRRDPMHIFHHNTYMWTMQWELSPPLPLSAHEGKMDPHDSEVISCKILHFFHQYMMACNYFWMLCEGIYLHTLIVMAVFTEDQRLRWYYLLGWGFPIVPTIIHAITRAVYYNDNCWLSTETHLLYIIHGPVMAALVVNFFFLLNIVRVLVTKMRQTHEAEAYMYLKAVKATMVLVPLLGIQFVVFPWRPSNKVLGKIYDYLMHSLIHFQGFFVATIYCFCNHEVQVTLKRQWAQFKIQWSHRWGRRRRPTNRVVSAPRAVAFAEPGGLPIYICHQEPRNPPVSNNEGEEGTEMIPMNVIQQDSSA
Put plainly: Displacement of [125I]-salmon calcitonin (sCT) from calcitonin receptor of rat brain. In short, it runs like this:
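Male Sprague–Dawley rat (250–350 g) brain membranes (~0.63 mg protein/tube) were shaken on ice for 30 min with 10 pM final [125I-Tyr22]sCT and competitor in 50 mM Tris-HCl pH 7.4 with 34 μM bacitracin. Tubes were centrifuged and the pellets washed, SDS-solubilized and scintillation counted. Nonspecific binding was taken with 1 μM sCT. IC50 came from probit analysis, and relative affinity set sCT = 100%.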

As to `CC(C)C[C@H](NC(=O)[C@H](CCCCN)NC(=O)CNC(=O)[C@H](CC(C)C)NC(=O)[C@@H](NC(=O)[C@H](CS)NC(=O)[C@@H](NC(=O)[C@H](CO)NC(=O)[C@H](CC(C)C)NC(=O)[C@H](CC(N)=O)NC(=O)[C@H](CO)NC(=O)[C@@H](N)CS)[C@@H](C)O)C(C)C)C(=O)N[C@@H](CO)C(=O)N[C@@H](CCC(N)=O)C(=O)N[C@@H](CCC(=O)O)C(=O)N[C@@H](CC(C)C)C(=O)N[C@H]1CC(=O)NCCC[C@@H](C(=O)N[C@@H](Cc2ccc(O)cc2)C(=O)N2CCC[C@H]2C(=O)N[C@@H](CCCN=C(N)N)C(=O)N[C@H](C(=O)N[C@@H](CC(N)=O)C(=O)N[C@H](C(=O)NCC(=O)N[C@@H](CO)C(=O)NCC(=O)N[C@H](C(=O)N2CCC[C@H]2C(N)=O)[C@@H](C)O)[C@@H](C)O)[C@@H](C)O)NC(=O)[C@H](Cc2c[nH]cn2)NC(=O)[C@H](CC(C)C)NC(=O)[C@H](CCCCN)NC1=O` (H-CSNLSTCVLGKLSQELDKLH[Orn]YPRTNTGSGTP-NH2; lactam 17-21), the inhibition constant Ki at Calcitonin receptor [1] (hek293) is 0.069 nM. Besides, the IC50 at Calcitonin receptor [2] is 0.249 nM.
Turning to `CCCC[C@H](NC(=O)[C@H](CS)NC(=O)[C@@H](NC(=O)[C@H](CO)NC(=O)[C@H](CC(C)C)NC(=O)[C@H](CC(N)=O)NC(=O)CNC(=O)[C@@H](N)CS)[C@@H](C)O)C(=O)N[C@@H](CC(C)C)C(=O)NCC(=O)N[C@H](C(=O)N[C@@H](Cc1ccccc1)C(=O)N[C@H](C(=O)N[C@@H](CCC(N)=O)C(=O)N[C@@H](CC(=O)O)C(=O)N[C@@H](Cc1ccccc1)C(=O)N[C@H]1CC(=O)NCCC[C@@H](C(=O)N[C@@H](Cc2ccc(O)cc2)C(=O)N2CCC[C@H]2C(=O)N[C@@H](CCC(N)=O)C(=O)N[C@H](C(=O)N[C@@H](C)C(=O)N[C@H](C(=O)NCC(=O)N[C@H](C(=O)NCC(=O)N[C@@H](C)C(=O)N2CCC[C@H]2C(N)=O)C(C)C)[C@@H](C)CC)[C@@H](C)O)NC(=O)[C@H](Cc2c[nH]cn2)NC(=O)[C@H](Cc2ccccc2)NC(=O)[C@H](CCCCN)NC1=O)[C@@H](C)O)[C@@H](C)O` (H-CGNLSTC[Nle]LGTFTQDFDKFH[Orn]YPQTAIGVGAP-NH2; lactam 17-21), the Ki at Calcitonin receptor [1] (hek293) came out at 0.56 nM. The IC50 on Calcitonin receptor [2] stood at 5.39 nM.
`CC[C@H](C)[C@H](NC(=O)[C@H](C)NC(=O)[C@@H](NC(=O)[C@H](CCC(N)=O)NC(=O)[C@@H]1CCCN1C(=O)[C@H](Cc1ccccc1)NC(=O)[C@@H]1CCCCNC(=O)C[C@H](NC(=O)[C@H](Cc2ccccc2)NC(=O)[C@H](CC(=O)O)NC(=O)[C@H](CCC(N)=O)NC(=O)[C@@H](NC(=O)[C@H](Cc2ccc(O)cc2)NC(=O)[C@@H](NC(=O)CNC(=O)[C@H](CC(C)C)NC(=O)[C@H](CCSC)NC(=O)[C@@H]2CSSC[C@H](N)C(=O)NCC(=O)N[C@@H](CC(N)=O)C(=O)N[C@@H](CC(C)C)C(=O)N[C@@H](CO)C(=O)N[C@@H]([C@@H](C)O)C(=O)N2)[C@@H](C)O)[C@@H](C)O)C(=O)N[C@@H](CCCCN)C(=O)N[C@@H](Cc2ccccc2)C(=O)N[C@@H](Cc2cnc[nH]2)C(=O)N1)[C@@H](C)O)C(=O)NCC(=O)N[C@H](C(=O)NCC(=O)N[C@@H](C)C(=O)N1CCC[C@H]1C(N)=O)C(C)C` (H-CGNLSTCMLGTYTQDFDKFHKFPQTAIGVGAP-NH2; disulfide 1-7; lactam 17-21): the inhibition constant Ki on Calcitonin receptor [1] (hek293) stood at 195 nM. Besides, the concentration for half-maximal inhibition (IC50) on Calcitonin receptor [2] is 60 nM.
On the same counts, the results for `CC[C@H](C)[C@H](NC(=O)[C@H](C)NC(=O)[C@@H](NC(=O)[C@H](CCC(N)=O)NC(=O)[C@@H]1CCCN1C(=O)[C@H](Cc1ccccc1)NC(=O)[C@@H](NC(=O)[C@H](Cc1c[nH]cn1)NC(=O)[C@@H]1CCCN1C(=O)[C@H](CCCCN)NC(=O)[C@H](CC(N)=O)NC(=O)[C@H](Cc1ccccc1)NC(=O)[C@H](CC(=O)O)NC(=O)[C@H](CCC(N)=O)NC(=O)[C@@H](NC(=O)[C@H](Cc1ccc(O)cc1)NC(=O)[C@@H](NC(=O)CNC(=O)[C@H](CC(C)C)NC(=O)[C@H](CCSC)NC(=O)[C@@H]1CSSC[C@H](N)C(=O)NCC(=O)N[C@@H](CC(N)=O)C(=O)N[C@@H](CC(C)C)C(=O)N[C@@H](CO)C(=O)N[C@@H]([C@@H](C)O)C(=O)N1)[C@@H](C)O)[C@@H](C)O)[C@@H](C)O)[C@@H](C)O)C(=O)NCC(=O)N[C@H](C(=O)NCC(=O)N[C@@H](C)C(=O)N1CCC[C@H]1C(N)=O)C(C)C` (H-CGNLSTCMLGTYTQDFNKPHTFPQTAIGVGAP-NH2; disulfide 1-7) are 400 nM and > 5000 nM.
On the same counts, the results for `CC[C@H](C)[C@H](NC(=O)[C@H](C)NC(=O)[C@@H](NC(=O)[C@H](CCC(N)=O)NC(=O)[C@@H]1CCCN1C(=O)[C@H](Cc1ccccc1)NC(=O)[C@@H](NC(=O)[C@H](Cc1c[nH]cn1)NC(=O)[C@H](CCCCN)NC(=O)[C@@H]1CCCN1C(=O)[C@H](CC(N)=O)NC(=O)[C@H](Cc1ccccc1)NC(=O)[C@H](CC(=O)O)NC(=O)[C@H](CCC(N)=O)NC(=O)[C@@H](NC(=O)[C@H](Cc1ccc(O)cc1)NC(=O)[C@@H](NC(=O)CNC(=O)[C@H](CC(C)C)NC(=O)[C@H](CCSC)NC(=O)[C@@H]1CSSC[C@H](N)C(=O)NCC(=O)N[C@@H](CC(N)=O)C(=O)N[C@@H](CC(C)C)C(=O)N[C@@H](CO)C(=O)N[C@@H]([C@@H](C)O)C(=O)N1)[C@@H](C)O)[C@@H](C)O)[C@@H](C)O)[C@@H](C)O)C(=O)NCC(=O)N[C@H](C(=O)NCC(=O)N[C@@H](C)C(=O)N1CCC[C@H]1C(N)=O)C(C)C` (H-CGNLSTCMLGTYTQDFNPKHTFPQTAIGVGAP-NH2; disulfide 1-7) are 2570 nM and > 5000 nM.
As to `CC[C@H](C)[C@H](NC(=O)[C@H](C)NC(=O)[C@@H](NC(=O)[C@H](CCC(N)=O)NC(=O)[C@@H]1CCCN1C(=O)[C@H](Cc1ccccc1)NC(=O)[C@@H](NC(=O)[C@H](Cc1c[nH]cn1)NC(=O)[C@H](Cc1ccccc1)NC(=O)[C@H](CCCCN)NC(=O)[C@H](CC(N)=O)NC(=O)[C@H](Cc1ccccc1)NC(=O)[C@H](CC(=O)O)NC(=O)[C@H](CCC(N)=O)NC(=O)[C@@H](NC(=O)[C@H](Cc1ccc(O)cc1)NC(=O)[C@@H](NC(=O)CNC(=O)[C@H](CC(C)C)NC(=O)[C@H](CCSC)NC(=O)[C@@H]1CSSC[C@H](N)C(=O)NCC(=O)N[C@@H](CC(N)=O)C(=O)N[C@@H](CC(C)C)C(=O)N[C@@H](CO)C(=O)N[C@@H]([C@@H](C)O)C(=O)N1)[C@@H](C)O)[C@@H](C)O)[C@@H](C)O)[C@@H](C)O)C(=O)NCC(=O)N[C@H](C(=O)NCC(=O)N[C@@H](C)C(=O)N1CCC[C@H]1C(N)=O)C(C)C`, at Calcitonin receptor [2], the IC50 is 2450 nM.
The same measure, in the same setting: with `CC[C@H](C)[C@H](NC(=O)[C@H](C)NC(=O)[C@@H](NC(=O)[C@H](CCC(N)=O)NC(=O)[C@@H]1CCCN1C(=O)[C@H](Cc1ccccc1)NC(=O)[C@@H]1CCCNC(=O)C[C@H](NC(=O)[C@H](Cc2ccccc2)NC(=O)[C@H](CC(=O)O)NC(=O)[C@H](CCC(N)=O)NC(=O)[C@@H](NC(=O)[C@H](Cc2ccc(O)cc2)NC(=O)[C@@H](NC(=O)CNC(=O)[C@H](CC(C)C)NC(=O)[C@H](CCSC)NC(=O)[C@H](CS)NC(=O)[C@@H](NC(=O)[C@H](CO)NC(=O)[C@H](CC(C)C)NC(=O)[C@H](CC(N)=O)NC(=O)CNC(=O)[C@@H](N)CS)[C@@H](C)O)[C@@H](C)O)[C@@H](C)O)C(=O)N[C@@H](CCCCN)C(=O)N[C@@H](Cc2ccccc2)C(=O)N[C@@H](Cc2c[nH]cn2)C(=O)N1)[C@@H](C)O)C(=O)NCC(=O)N[C@H](C(=O)NCC(=O)N[C@@H](C)C(=O)N1CCC[C@H]1C(N)=O)C(C)C` (H-CGNLSTCMLGTYTQDFDKFH[Orn]FPQTAIGVGAP-NH2; lactam 17-21) the figure was 173 nM.
On to `CC(C)C[C@H](NC(=O)[C@H](CCCCN)NC(=O)CNC(=O)[C@H](CC(C)C)NC(=O)[C@@H](NC(=O)[C@@H]1CSSC[C@H](N)C(=O)N[C@@H](CO)C(=O)N[C@@H](CC(N)=O)C(=O)N[C@@H](CC(C)C)C(=O)N[C@@H](CO)C(=O)N[C@@H]([C@@H](C)O)C(=O)N1)C(C)C)C(=O)N[C@@H](CO)C(=O)N[C@@H](CCC(N)=O)C(=O)N[C@@H](CCC(=O)O)C(=O)N[C@@H](CC(C)C)C(=O)N[C@@H](Cc1c[nH]cn1)C(=O)N[C@@H](CCCCN)C(=O)N[C@@H](CC(C)C)C(=O)N[C@@H](CCC(N)=O)C(=O)N[C@H](C(=O)N[C@@H](Cc1ccc(O)cc1)C(=O)N1CCC[C@H]1C(=O)N[C@@H](CCCNC(=N)N)C(=O)N[C@H](C(=O)N[C@@H](CC(N)=O)C(=O)N[C@H](C(=O)NCC(=O)N[C@@H](CO)C(=O)NCC(=O)N[C@H](C(=O)N1CCC[C@H]1C(N)=O)[C@@H](C)O)[C@@H](C)O)[C@@H](C)O)[C@@H](C)O`, for which the Ki at Calcitonin receptor [1] was […]. Moreover, the IC50 at Calcitonin receptor [2] was determined as 0.377 nM.
